Data set [1] can be described thus: Selectivity index, ratio of CC50 for African green monkey Vero cells to EC50 for Chikungunya virus 899 infected in African green monkey Vero cells. The following applies: read-out: Ratio CC50/EC50. The data set is classed as toxicity, cell-based. In a few lines: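 Ratio of CC50 in uninfected Vero cells (MTS/PMS) to EC50 for inhibition of CHIKV 899-induced CPE in Vero cells, both from logarithmic interpolation.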

Data set [2] can be described thus: Cytotoxicity against African green monkey Vero cells assessed as reduction in metabolic activity by MTS/PMS based microscopic analysis. In kind it is toxicity, cell-based. The following applies: chlorocebus sabaeus. In a few lines:
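Uninfected Vero cells exposed to compound dilution series; overall metabolic activity measured by MTS/PMS, with microscopic checks of cell/monolayer morphology. CC50 = concentration reducing metabolic activity by 50%, by logarithmic interpolation.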

Data set [3] concerns Chikungunya virus. Briefly: Antiviral activity against Chikungunya virus 899 infected in African green monkey Vero cells assessed as inhibition of virus-induced cytopathogenic effect measured 5 days post infection by MTS/PMS based microscopic analysis. The data set is classed as functional, cell-based. The following applies: Chikungunya virus, 899, Vero, 120 h.
For data set [4], the system named is Chikungunya virus. Kind of data set: Antiviral activity against Chikungunya virus 899 infected in African green monkey Vero A cells assessed as reduction in infectious virus particle production incubated for 48 hrs by end-point titration assay. In kind it is functional, cell-based. The conditions noted are these: for EC50: Chikungunya virus, 899, Vero.
For data set [5], the system named is Chikungunya virus. Kind of data set: Antiviral activity against Chikungunya virus 899 infected in African green monkey Vero A cells assessed as reduction in viral RNA level incubated for 48 hrs by qRT-PCR analysis. The data set is classed as functional, cell-based. The following applies: for EC50: Chikungunya virus, 899, Vero.
Data set [6] can be described thus: Cytotoxicity against African green monkey BGM cells. The data set is classed as toxicity, cell-based. The following applies: chlorocebus aethiops.
In the next data set the test system is Semliki Forest virus. Kind of data set: Antiviral activity against Semliki forest virus infected in African green monkey Vero A cells assessed as inhibition of virus-induced cytopathogenic effect measured 5 days post infection by MTS/PMS based microscopic analysis. In kind it is functional, cell-based. The conditions noted are these: 120 h.
Data set [7] concerns Chikungunya virus. Kind of data set: Antiviral activity against Chikungunya virus 899 pseudoparticles infected in African green monkey BGM cells assessed as inhibition of pseudoparticles entry after 72 hrs by luciferase reporter gene assay. The following applies: Chikungunya virus, 899, BGM. In kind it is functional, cell-based. In a few lines: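 BGM cells at 2.5 × 10^4/well adhered overnight; serial compound dilutions added, then cells infected with lentiviral pseudoparticles bearing CHIKV glycoproteins and firefly luciferase reporter. After 72 h cells lysed and intracellular luciferase activity measured as entry read-out. Mean ± SD, ≥3 independent experiments.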
(In general: Reporter assays use an easily measured gene product as a stand-in for the process of interest.)

For a further data set, the system named is Sindbis virus. Kind of data set: Antiviral activity against Sindbis virus infected in African green monkey Vero A cells assessed as inhibition of virus-induced cytopathogenic effect measured 5 days post infection by MTS/PMS based microscopic analysis. In kind it is functional, cell-based. The conditions noted are these: 120 h. On the technique in general: Protection from cytopathic effect is a common read-out in antiviral testing.

The subject of data set [8] is Chikungunya virus. Briefly: Antiviral activity against Chikungunya virus 899 infected in African green monkey Vero A cells assessed as inhibition of viral replication at post entry step by measuring reduction in intracellular viral RNA treated up to 6 hrs post infection measured after 24 hrs by qRT-PCR analysis. In kind it is functional, cell-based. Background: Quantitative PCR measures a nucleic acid by following its amplification.

The test system of data set [9] is Chikungunya virus. Briefly: Antiviral activity against Chikungunya virus 899 infected in African green monkey Vero A cells assessed as inhibition of viral replication at post entry step by measuring reduction in intracellular viral RNA treated 2 hrs post infection measured after 24 hrs by qRT-PCR analysis. The data set is classed as functional.
Data set [10] relates to Chikungunya virus. Briefly: Antiviral activity against Chikungunya virus assessed as inhibition of virus replication by cell based assay. The data set is classed as functional.
Data set [11] concerns Chikungunya virus. Briefly: Antiviral activity against Chikungunya virus 899 infected in African green monkey Vero A cells assessed as inhibition of viral replication by measuring reduction in intracellular viral RNA treated 2 hrs prior to infection measured after 24 hrs by qRT-PCR analysis. In kind it is functional.

SMILES strings stand for the structures. The source made the active and inactive calls. No cut-off for these calls is given here.

The term CC50 denotes the concentration that lowers cell viability or growth by half. The EC50 is the concentration at which the effect is half-maximal. Regarding `Cn1c(C[S+]([O-])c2ccc(F)cc2)c(C(=O)OC(C)(C)C)c2cc(O)ccc21` (centres undefined), the selectivity ratio in data set [1] is greater than 5.7. Also, the CC50 in data set [2] is greater than 100 µM. Besides, the EC50 with Chikungunya virus [3] is 17 µM.

With `CN(C)Cc1c(O)c(Br)cc2c1c(C(=O)OC(C)(C)C)c(C[S+]([O-])c1ccccc1C(F)(F)F)n2C` (centres undefined), the selectivity ratio in data set [1] was 4.6. In [2], the CC50 worked out at 56 µM. Further, in the data set on Chikungunya virus [3], the EC50 came out at 12 µM.

Take `CN(C)Cc1c(O)ccc2c1c(C(=O)OC(C)(C)C)c(C[S+]([O-])c1ccccc1C(F)(F)F)n2C` (centres undefined): the selectivity ratio in data set [1] came to 3. In data set [2], the CC50 was determined as 66 µM. Besides, the EC50 with Chikungunya virus [3] amounted to 22 µM.

For the compound `Cn1c(CSc2ccc(C(F)(F)F)cc2)c(C(=O)OC(C)(C)C)c2cc(O)ccc21`, in data set [1], the selectivity ratio amounted to 3.1. Further, in data set [2], the cytotoxic concentration (CC50) was 11 µM. The EC50 in the data set with Chikungunya virus [3] was found to be 3.6 µM.

Consider `Cn1c(CSc2ccccc2C(F)(F)F)c(C(=O)OC(C)(C)C)c2cc(O)ccc21`, for which the selectivity ratio in [1] was 4.1. For the same compound, the CC50 in data set [2] is 19 µM. Moreover, in the data set with Chikungunya virus [3], the half-maximal effective concentration (EC50) turned out to be 3.4 µM.

In the case of `Cn1c(C[S+]([O-])c2ccccc2C(F)(F)F)c(C(=O)OC(C)(C)C)c2cc(CO)ccc21` (centres undefined), the EC50 with Chikungunya virus [4] came to 10 µM; in the data set with Chikungunya virus [5], 9 µM; in the data set with Semliki Forest virus it was 128 µM; in the data set with Chikungunya virus [7], 36 µM; with Sindbis virus, 96 µM; in the data set with Chikungunya virus [3], 32 µM. The selectivity ratio in data set [1] is greater than 14.6. Moreover, the figures for the CC50 in data set [6] and in [2] were greater than 60 µM and greater than 468 µM, respectively.

On to `Cn1c(CSc2c(Cl)cccc2Cl)c(C(=O)OC(C)(C)C)c2cc(O)c(Br)cc21`, for which the selectivity ratio in data set [1] was 2.3. In addition, the CC50 in data set [2] came out at 13 µM. Further, the EC50 in the data set on Chikungunya virus [3] was determined as 5.7 µM.

As for `Cn1c(C[S+]([O-])c2ccc(C(F)(F)F)cc2)c(C(=O)OC(C)(C)C)c2cc(O)ccc21` (centres undefined), in data set [1], the selectivity ratio is 1.9. Also, the CC50 in data set [2] came to 24 µM. Also, the EC50 in the data set with Chikungunya virus [3] was 13 µM.

On to `Cn1c(C[S+]([O-])c2ccccc2C(F)(F)F)c(C(=O)OC(C)(C)C)c2cc(O)ccc21` (centres undefined), for which, in the data set on Chikungunya virus [8], the inhibition result is “Active”. Also, the Activity result with Chikungunya virus [4] and in the data set with Chikungunya virus [5] was “Dose-dependent effect” in each case. Moreover, the EC50 with Chikungunya virus [4] was found to be 1 µM; in the data set on Chikungunya virus [5] it was 1 µM; in the data set on Semliki Forest virus, 33 µM; with Chikungunya virus [7], 27 µM; with Sindbis virus, 20 µM; with Chikungunya virus [3], 6.5 µM. In addition, the selectivity ratio in [1] came to 22. Moreover, the values for the CC50 in data set [6] and in data set [2] were 50 µM and 156 µM, respectively.

In the case of `Cn1c(C[S+]([O-])c2c(Cl)cccc2Cl)c(C(=O)OC(C)(C)C)c2cc(CO)ccc21` (centres undefined), the selectivity ratio in data set [1] was found to be 13.2. In addition, the CC50 in data set [2] worked out at 397 µM. Moreover, in the data set with Chikungunya virus [3], the EC50 came to 30 µM.

Take `Cn1c(C[S+]([O-])c2ccccc2C(F)(F)F)c(C(=O)OC(C)(C)C)c2cc(O)c(Br)cc21` (centres undefined): in data set [1], the selectivity ratio worked out at 2.7. In [2], the CC50 is 26 µM. Further, the EC50 with Chikungunya virus [3] came out at 9.6 µM.

Take `CCOC(=O)c1c(CSc2ccccc2)n(C)c2cc(Br)c(O)c(CN(C)C)c12` [UMIFENOVIR]: the “inhibition (INH)” value in the data set on Chikungunya virus [9] and with Chikungunya virus [11] was greater than 50% in each case. The figures for the EC50 in the data set on Chikungunya virus [10], with Chikungunya virus [7] and in the data set on Chikungunya virus [3] were less than 10 µg/mL, 4.4 µM and 35 µM, respectively. In [1], the selectivity ratio was 4.6. For the same compound, the CC50 in [6] was greater than 60 µM; in data set [2] it was 161 µM.

For `Cn1c(C[S+]([O-])c2c(Cl)cccc2Cl)c(C(=O)OC(C)(C)C)c2cc(O)ccc21` (centres undefined), in [1], the selectivity ratio was found to be 7.6. Also, the CC50 in data set [2] was determined as 151 µM. Further, in the data set with Chikungunya virus [3], the EC50 amounted to 20 µM.

As to `Cn1c(CSc2c(Cl)cccc2Cl)c(C(=O)OC(C)(C)C)c2cc(O)ccc21`, in [1], the selectivity ratio was found to be 2.7. Also, the half-maximal cytotoxic concentration (CC50) in data set [2] was 7.8 µM. Moreover, the EC50 with Chikungunya virus [3] amounted to 2.9 µM.

As for `Cn1c(C[S+]([O-])c2ccc(Cl)cc2)c(C(=O)OC(C)(C)C)c2cc(O)ccc21` (centres undefined), in data set [1], the selectivity ratio was determined as 11. For the same compound, the half-maximal cytotoxic concentration (CC50) in [2] is 93 µM. Besides, the EC50 in the data set with Chikungunya virus [3] was 8.2 µM.

Consider `Cn1c(CSc2ccccc2C(F)(F)F)c(C(=O)OC(C)(C)C)c2cc(O)c(Br)cc21`, for which the selectivity ratio in data set [1] worked out at 2.7. The CC50 in data set [2] is 26 µM. Further, the EC50 with Chikungunya virus [3] is 9.6 µM.

Consider `CN(C)Cc1c(O)c(Br)cc2c1c(C(=O)OC(C)(C)C)c(CSc1c(Cl)cccc1Cl)n2C`, for which, in [2], the CC50 turned out to be 17 µM. In addition, the EC50 in the data set on Chikungunya virus [3] is no less than 17 µM.

On to `CN(C)Cc1c(O)ccc2c1c(C(=O)OC(C)(C)C)c(C[S+]([O-])c1c(Cl)cccc1Cl)n2C` (centres undefined), for which, in [1], the selectivity ratio stood at 2.2. Further, the CC50 in data set [2] is 9.2 µM. Moreover, in the data set on Chikungunya virus [3], the concentration for a half-maximal effect (EC50) turned out to be 4.1 µM.

`Cn1c(CSc2ccc(Cl)cc2)c(C(=O)OC(C)(C)C)c2cc(O)ccc21`: the selectivity ratio in [1] was 3.2. Also, the CC50 in data set [2] came to 15 µM. Also, the EC50 in the data set with Chikungunya virus [3] was determined as 4.8 µM.

As to `Cn1c(CSc2ccc(F)cc2)c(C(=O)OC(C)(C)C)c2cc(O)ccc21`, the selectivity ratio in data set [1] turned out to be 3.2. The CC50 in [2] is 11 µM. The EC50 in the data set on Chikungunya virus [3] came out at 4.5 µM.
